The values below come from ChEMBL document CHEMBL1926548, “Synthesis and study of new paramagnetic resveratrol analogues” (Bioorg Med Chem, 2011).

Structures are written as SMILES. Calls of active or inactive are those of the source. The rule behind the calls is not given here.

System in the first test: not listed separately
The test can be described thus: Antioxidant activity in 0.05 M phosphate buffered saline assessed as trolox equivalents of ABTS radical scavenging activity after 6 mins by TEAC assay. The class given is functional. A digest of the protocol: (§1)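 ABTS (7 mM in water) reacted with 2.45 mM persulfate (final) for 12–16 h in the dark at room temperature. Diluted in ethanol or 0.05 M PBS pH 7.4 to A734 0.70 ± 0.02. Compound added at 2.5–12.5 µM, read at 734 nm after 6 min at 25 °C. TEAC = slope of % inhibition vs concentration divided by Trolox slope. Three independent experiments.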
As to `COc1cc(/C=C/C2=CC(C)(C)N(O)C(C)(C)C2)cc(OC)c1`, the Ratio turned out to be 0.28.
The same measure, in the same setting: the value for `CC1(C)C=C(/C=C/C2=CC(C)(C)N(O)C(C)(C)C2)CC(C)(C)N1O` was 0.37; that for `CC1(C)C=C(/C=C/c2cc(O)cc(O)c2)CC(C)(C)N1O` was 0.62.
Still for that read-out and setting: the value for `Oc1ccc(/C=C/c2cc(O)cc(O)c2)cc1` was 1.3; that for `CC1(C)c2ccc(/C=C/c3cc(O)cc(O)c3)cc2C(C)(C)N1O` was 0.67; that for `COc1cc(/C=C/C2=CC(C)(C)NC(C)(C)C2)cc(OC)c1` was 0.02.

Another test relates to RAW264.7. The test can be described thus: Antiinflammatory activity in mouse RAW264.7 cells assessed as inhibition of LPS-induced ROS production after 24 hrs using DCFH-DA by fluorescent microplate reader. In kind it is functional, cell-based. A digest of the protocol:
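Cells seeded 5*10^4/well and kept overnight at 37 °C, 5% CO2 in DMEM with 10% heat-inactivated FCS and L-glutamine. Fresh medium, then LPS (E. coli 0127:B8, 100 ng/mL) with or without compound (12.5–100 µM) for 24 h. C400 (2 µg/mL) added for a further 2 h. Fluorescence read at ex 485/em 555 nm. Reported as % of LPS-only mean. n = 6, three repeats.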
For the compound `CC1(C)C=C(/C=C/c2cc(O)cc(O)c2)CC(C)(C)N1[O]`, the inhibition entry is “Dose-dependent effect”.
`CC1(C)C=C(/C=C/C2=CC(C)(C)N([O])C(C)(C)C2)CC(C)(C)N1[O]`: the inhibition entry was “Dose-dependent effect”.
The same measure, in the same setting: the value for `COc1cc(/C=C/C2=CC(C)(C)N([O])C(C)(C)C2)cc(OC)c1` was “Dose-dependent effect”; that for `CC1(C)c2ccc(/C=C/c3cc(O)cc(O)c3)cc2C(C)(C)N1[O]` was “Dose-dependent effect”; that for `Oc1ccc(/C=C/c2cc(O)cc(O)c2)cc1` was “Dose-dependent effect”.
`COc1cc(OC)cc(C2=C(c3cc(OC)cc(OC)c3)C(C)(C)NC2(C)C)c1`: the inhibition entry was “Dose-dependent effect”.
With `CC1(C)C(c2ccc(O)cc2)=C(c2cc(O)cc(O)c2)C(C)(C)N1[O]`, the inhibition result is “Dose-dependent effect”.
With `COc1cc(/C=C/C2=CC(C)(C)NC(C)(C)C2)cc(OC)c1`, the inhibition entry is “Dose-dependent effect”.

System in a further test: not listed separately
The test can be described thus: Antioxidant activity in ethyl alcohol assessed as trolox equivalents of ABTS radical scavenging activity after 6 mins by TEAC assay. In kind it is functional. An outline of the steps:
as §1
Take `COc1ccc(/C=C/c2cc(OC)cc(OC)c2)cc1`: the Ratio came out at 0.04.
Still for that read-out and setting: the value for `CC1(C)C=C(/C=C/c2cc(O)cc(O)c2)CC(C)(C)N1[O]` was 0.92; that for `CC1(C)C=C(/C=C/C2=CC(C)(C)N([O])C(C)(C)C2)CC(C)(C)N1[O]` was 0.22.
Same read-out and setting: the value for `COc1cc(/C=C/C2=CC(C)(C)N([O])C(C)(C)C2)cc(OC)c1` was 0.2; that for `CC1(C)c2ccc(/C=C/c3cc(O)cc(O)c3)cc2C(C)(C)N1[O]` was 0.98; that for `Oc1ccc(/C=C/c2cc(O)cc(O)c2)cc1` was 1.
For the compound `CC1(C)C(c2ccc(O)cc2)=C(c2cc(O)cc(O)c2)C(C)(C)N1[O]`, the Ratio was 1.02.
Still for that read-out and setting: the value for `COc1cc(/C=C/C2=CC(C)(C)NC(C)(C)C2)cc(OC)c1` was 0.32.

For another test, the system named is RAW264.7. The test can be described thus: Antiinflammatory activity in mouse RAW264.7 cells assessed as inhibition of LPS-induced nitrite production after 24 hrs by Griess method. In kind it is functional, cell-based. An outline of the steps:
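Seeding, medium, overnight culture and treatment as for ROS: LPS 100 ng/mL plus compound at 12.5–100 µM for 24 h. Culture medium mixed with an equal volume of Griess reagent (1% sulphanilamide, 0.1% naphthylethylenediamide, 5% phosphoric acid). Absorbance read at 550 nm and expressed as % of LPS-only mean. n = 6, three repeats.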
(In general: Nitrite, measured by Griess reagent, commonly stands in for NO production.)
On to `CC1(C)C=C(/C=C/c2cc(O)cc(O)c2)CC(C)(C)N1[O]`, for which the inhibition result is “Dose-dependent effect”.
The same measure, in the same setting: the value for `CC1(C)C=C(/C=C/C2=CC(C)(C)N([O])C(C)(C)C2)CC(C)(C)N1[O]` was “Dose-dependent effect”; that for `COc1cc(/C=C/C2=CC(C)(C)N([O])C(C)(C)C2)cc(OC)c1` was “Dose-dependent effect”.
On the same count and under the same terms, the value for `CC1(C)c2ccc(/C=C/c3cc(O)cc(O)c3)cc2C(C)(C)N1[O]` was “Dose-dependent effect”; that for `Oc1ccc(/C=C/c2cc(O)cc(O)c2)cc1` was “Dose-dependent effect”.
For `COc1cc(OC)cc(C2=C(c3cc(OC)cc(OC)c3)C(C)(C)NC2(C)C)c1`, the inhibition entry is “Dose-dependent effect”.
`CC1(C)C(c2ccc(O)cc2)=C(c2cc(O)cc(O)c2)C(C)(C)N1[O]`: the inhibition result is “Dose-dependent effect”.
On the same count and under the same terms, the value for `COc1cc(/C=C/C2=CC(C)(C)NC(C)(C)C2)cc(OC)c1` was “Dose-dependent effect”.

The test system of a further test is RAW264.7. The experiment in a line: Antiinflammatory activity in mouse RAW264.7 cells assessed as inhibition of LPS-induced TNF-alpha production at 50 uM after 1.5 hrs by ELISA. The class given is functional, cell-based. An outline of the steps:
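Cells seeded 2*10^5/well and cultured overnight as above. Fresh medium, then LPS (100 ng/mL) alone or with compound for 1.5 h. TNFα in medium measured with a mouse TNFα ELISA kit, read at 450 nm. Reported as % of LPS-only mean. n = 3, three repeats. Groups compared at p<0.05.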
For `CC1(C)C=C(/C=C/c2cc(O)cc(O)c2)CC(C)(C)N1[O]`, the inhibition result is “Active”.
On the same count and under the same terms, the value for `CC1(C)C=C(/C=C/C2=CC(C)(C)N([O])C(C)(C)C2)CC(C)(C)N1[O]` was “Active”; that for `CC1(C)c2ccc(/C=C/c3cc(O)cc(O)c3)cc2C(C)(C)N1[O]` was “Active”; that for `Oc1ccc(/C=C/c2cc(O)cc(O)c2)cc1` was “Active”.
In the case of `COc1cc(OC)cc(C2=C(c3cc(OC)cc(OC)c3)C(C)(C)NC2(C)C)c1`, the inhibition entry is “Active”.
On to `CC1(C)C(c2ccc(O)cc2)=C(c2cc(O)cc(O)c2)C(C)(C)N1[O]`, for which the inhibition result is “inactive”.
For `COc1cc(/C=C/C2=CC(C)(C)NC(C)(C)C2)cc(OC)c1`, the inhibition entry is “Active”.
